Holding throughout (type): functional
The subject of experiment [1] is Mus musculus. Kind of experiment: Trypanocidal Activity at I.C.E. value 0.19 when administered subcutaneously.
In experiment [2] the test system is Mus musculus. In words: Trypanocidal Activity at I.C.E. value 0.17 when administered perorally.
The subject of experiment [3] is Mus musculus. Kind of experiment: Trypanocidal Activity at I.C.E. value 0.20 when administered subcutaneously.
Experiment [4] relates to Mus musculus. Kind of experiment: Trypanocidal Activity at I.C.E. value 0.50 when administered subcutaneously. The method, boiled down:
(§1)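 Blood-stage T. rhodesiense infection came from a standard inoculum lethal to all untreated mice. Drug was given by subcutaneous injection to groups of five mice. Survival beyond 30 days counted as cure. […] Sub-curative doses scored 0, and data were normalized at each dose.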

Experiment [5] deals with Mus musculus. In words: Trypanocidal Activity at I.C.E. value 0.85 when administered subcutaneously. The procedure, abridged:
(§2)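 Mice, in groups of five per dose, were given a standard inoculum of blood-stage T. rhodesiense that is lethal to all untreated controls, then dosed subcutaneously. Usually 11 dose levels were used (2^n × 0.42 mg/kg).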

The test system of experiment [6] is Mus musculus. Kind of experiment: Trypanocidal Activity at I.C.E. value 0.06 when administered perorally.
In experiment [7] the test system is Mus musculus. Kind of experiment: Trypanocidal Activity at I.C.E. value 0.86 when administered subcutaneously. The method, boiled down: as §2
Experiment [8] relates to Mus musculus. Kind of experiment: Trypanocidal Activity at I.C.E. value 0.22 when administered subcutaneously.
The subject of experiment [9] is Trypanosoma brucei rhodesiense. Kind of experiment: In Vitro measurement of inhibition of leucine uptake in cell culture of Trypanosoma rhodesiense. Particulars: read-out: ID50 (the source's name). The method, boiled down:
(§3)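 Trypanosomes harvested from infected rats, cultured 3 h with several concentrations of drug, usually 0.1–100 µg/mL. Radiolabeled L-leucine uptake measured. ID50 is the concentration in µg/mL giving 50% inhibition of incorporation.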

Experiment [10] deals with Trypanosoma brucei rhodesiense. In words: In Vitro measurement of inhibition of thymidine uptake in cell culture of Trypanosoma rhodesiense. Particulars: read-out: ID50 (the source's name). The method, boiled down: (§4)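 Parasites harvested from infected rats and incubated 3 h across a drug concentration series, usually 0.1–100 µg/mL. Incorporation of radiolabeled thymidine measured. ID50 is the concentration (µg/mL) producing 50% inhibition.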

The subject of experiment [11] is Mus musculus. In words: Trypanocidal Activity at I.C.E. value 0.63 when administered subcutaneously. The procedure, abridged: as §2
Experiment [12] concerns Mus musculus. Kind of experiment: Trypanocidal Activity was determined after subcutaneous administration. The procedure, abridged:
as §2

Experiment [13] has as its system Mus musculus. Kind of experiment: Trypanocidal Activity at I.C.E. value 0.36 when administered subcutaneously.
In experiment [14] the test system is Mus musculus. Kind of experiment: Trypanocidal Activity at I.C.E. value 0.45 when administered perorally.
Experiment [15] has as its system Trypanosoma brucei rhodesiense. In words: In Vitro measurement of inhibition of leucine uptake in cell culture of Trypanosoma rhodesiense. Particulars: read-out: ID50 (the source's name). The method, boiled down:
as §3

Experiment [16] has as its system Trypanosoma brucei rhodesiense. Kind of experiment: In Vitro measurement of inhibition of thymidine uptake in cell culture of Trypanosoma rhodesiense. Particulars: read-out: ID50 (the source's name). The procedure, abridged: as §4
The test system of experiment [17] is Mus musculus. Kind of experiment: Trypanocidal Activity at I.C.E. value 0.45 when administered subcutaneously. The method, boiled down: as §1
In experiment [18] the test system is Mus musculus. In words: Trypanocidal Activity at I.C.E. value 0.35 when administered perorally.
The test system of experiment [19] is Mus musculus. Kind of experiment: Trypanocidal Activity at I.C.E. value 0.46 when administered subcutaneously. The procedure, abridged: as §1
The subject of experiment [20] is Mus musculus. Kind of experiment: Trypanocidal Activity at I.C.E. value 0.49 when administered perorally.
Experiment [21] has as its system Mus musculus. Kind of experiment: Trypanocidal Activity at I.C.E. value 0.18 when administered subcutaneously.
Experiment [22] deals with Mus musculus. In words: Trypanocidal Activity at I.C.E. value 0.49 when administered subcutaneously. The method, boiled down: as §1
The subject of experiment [23] is Mus musculus. Kind of experiment: Trypanocidal Activity at I.C.E. value 0.12 when administered perorally.
The test system of experiment [24] is Mus musculus. In words: Trypanocidal Activity at I.C.E. value 0.23 when administered subcutaneously. The procedure, abridged:
as §1

For experiment [25], the system named is Mus musculus. In words: Trypanocidal Activity at I.C.E. value 0.71 when administered subcutaneously. The procedure, abridged:
as §2

For experiment [26], the system named is Mus musculus. In words: Trypanocidal Activity at I.C.E. value 0.53 when administered perorally.

A value given as a limit tells only on which side of the number the result lay.

This passage reports CD50 and IC50 results from ChEMBL document CHEMBL1124947, “Cationic antiprotozoal drugs. Trypanocidal activity of 2-(4'-formylphenyl)imidazo[1,2-a]pyridinium guanylhydrazones and related derivatives of quaternary heteroaromatic compounds” (J Med Chem, 1990).

As to `Br.C[n+]1ccccc1COc1ccc(/C=N/NC(=N)N2CCCC2)cc1.[Br-]`, the CD50 in [1] was 0.1 mg/kg; in experiment [2] it was 106 mg/kg.

As for `C=CC[n+]1c(-c2ccc(NC(C)=O)cc2)cn2ccccc21.[Br-]`, the CD50 in [3] is 26 mg/kg.

In turn, `Br.CCCCNC(=N)N/N=C/c1ccc(-c2cn3ccccc3[n+]2C)cc1.[Br-]` yielded a CD50 in experiment [4] of 0.8 mg/kg.

On to `Br.Cc1ccc2n(c1)cc(COc1ccc(/C=N/NC(=N)NO)cc1)[n+]2C.[Br-]`, for which the CD50 in [5] is 0.2 mg/kg.

As to `Br.Cn1c[n+](Cc2ccc(/C=N/NC(=N)N)cc2)c2ccccc21.[Br-]`, the results for the CD50 in [6] and in experiment [1] were 424 mg/kg and 6.6 mg/kg, respectively.

As to `Br.Cc1ccc2n(c1)cc(COc1ccc(/C=N/NC3=NCCN3)cc1)[n+]2C.[Br-]`, the CD50 in experiment [7] stood at 0.8 mg/kg.

In [8], `Br.C[n+]1c(-c2ccc(/C=N/NC(=N)NN3CCOCC3)cc2)cn2ccccc21.[Br-]` had a CD50 of 0.8 mg/kg. Further, the IC50 in experiment [9] was 9.7 µg/mL; in experiment [10], 6.7 µg/mL.

On to `Cc1ccc(S(=O)(=O)O)cc1.Cc1ccc(S(=O)(=O)[O-])cc1.Cn1cc[n+](C)c1/C=C/c1ccc(/C=N/NC(=N)N2CCCC2)cc1`, for which, in experiment [11], the CD50 came out at 0.03 mg/kg.

In experiment [12], `CCNC(=N)N/N=C/c1ccc(OCc2n(C)cc[n+]2C)cc1.Cc1ccc(S(=O)(=O)O)cc1.Cc1ccc(S(=O)(=O)[O-])cc1` showed a CD50 of 6.6 mg/kg.

For the compound `Br.C[n+]1cccc(COc2ccc(/C=N/NC3=NCCN3)cc2)c1.[Br-]`, the CD50 was found to be 3.3 mg/kg in experiment [13] and 13 mg/kg in experiment [14].

With `Br.CCCNC(=N)N/N=C/c1ccc(-c2cn3ccc(C)cc3[n+]2C)cc1.[Br-]`, the IC50 is 4.6 µg/mL in experiment [15] and 1.9 µg/mL in experiment [16]. Moreover, the CD50 in experiment [14] came to 26 mg/kg; in [11], 0.2 mg/kg.

Turning to `C[n+]1cccc(COc2ccc(/C=N/NC(=N)NO)cc2)c1.Cc1ccc(S(=O)(=O)O)cc1.Cc1ccc(S(=O)(=O)[O-])cc1`, the CD50 in [8] amounted to 1.6 mg/kg. Also, the IC50 in experiment [9] was 10.3 µg/mL; in experiment [10] it was 3.8 µg/mL.

In the case of `Br.C[n+]1cccc(COc2ccc(/C=N/NC3=NCCCN3)cc2)c1.[Br-]`, the CD50 worked out at 0.8 mg/kg in experiment [17] and 53 mg/kg in [18]. In addition, the IC50 in experiment [9] was greater than 10 µg/mL; in experiment [10], 3.7 µg/mL.

Consider `Br.Cc1ccc2n(c1)cc(COc1ccc(/C=N/NC(=N)N3CCCC3)cc1)[n+]2C.[Br-]`, for which the CD50 worked out at 0.8 mg/kg in experiment [19] and 13 mg/kg in [20].

With `C[n+]1c(-c2ccc(/C=N/NC3N=NC(=S)N3N)cc2)cn2ccccc21.[Br-]` (stereo not given), the CD50 in experiment [21] was 53 mg/kg.

Compound `Br.Cc1ccc2n(c1)cc(-c1ccc(/C=N/NC(=N)N3CCCC3)cc1)[n+]2C.[Br-]` yielded a CD50 in [22] of 0.1 mg/kg.

Turning to `Br.Cn1c[n+](Cc2ccc(/C=N/NC(=N)N3CCCC3)cc2)c2ccccc21.[Br-]`, the IC50 in experiment [9] is 0.7 µg/mL; in experiment [10] it was 0.6 µg/mL. For the same compound, the CD50 in [23] came to 424 mg/kg; in experiment [24] it was 6.6 mg/kg.

For `Br.C/N=C(\NC)N/N=C/c1ccc(OCc2cn3ccccc3[n+]2C)cc1.[Br-]`, the values for the CD50 in [17] and in experiment [18] were 0.8 mg/kg and 53 mg/kg, respectively.

Consider `C[n+]1c(-c2ccc(/C=N/Nc3nc[nH]n3)cc2)cn2ccsc21.[Br-]`, for which the CD50 in [4] came to 13 mg/kg.

Regarding `C[n+]1c(/C=C/c2ccc(/C=N/NC3=NCCCN3)cc2)cn2ccccc21.[Br-]`, the CD50 in [25] amounted to 0.4 mg/kg; in experiment [26] it was 13 mg/kg.

As for `Cc1ccc2n(c1)cc(-c1ccc(/C=N/NC(=N)N[N+](=O)[O-])cc1)[n+]2C.[Br-]`, in [12], the CD50 is less than 26 mg/kg.
